Insulin prom up = MIN6 insulin promoter up-regulation; MIN6 insulin promoter-GFP reporter, high-content imaging; stronger effect = higher value; z-score at 5 µM; actives 0.3% (n = 190,000); AID 1625;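 active = z-score above 3 at 5 µM with at least 500 cells counted in the well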
Autophagy HCS = alters autophagy in cells; MEF GFP-LC3 puncta imaging; test concentration mostly 10 µM; calls only at 10 µM (by protocol); actives 0.98% (n = 190,000);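 active = percentage of spot-positive cells more than 3 SD above its plate mean, without a fluorescence outlier flag or 80% toxicity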;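 note: spot-positive cell cutoff set from DMSO-treated cells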
TNAP act hiacc = activators of human TNAP at high phosphate acceptor concentration; P05186; purified TNAP, CDP-star luminescence, 1 M DEA, 30 min; stronger effect = higher value; 0 = EDTA background, 1 = DMSO-only activity; activation factor at 20 µM; 200,000 tested, under 10 active;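 active = activation factor at least 2 at 20 µM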
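Dosing: 20 µM single point. System: human TNAP. Amount: TNAP 1/800 final. Incubation: 30 min, room temperature. Read-out: TNAP activation factor scaled between EDTA and DMSO control wells. Signal: luminescence from CDP-star hydrolysis. Medium: 1 M DEA, pH 9.8, Mg2+, Zn2+. Control set: EDTA negative control, DMSO positive control.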
TNAP inh hi DEA = TNAP (human) inhibition, high acceptor; P05186; purified TNAP, CDP-star luminescence, 1 M DEA; inhibition, % at 20 µM; actives 0.03% (n = 200,000);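 active = over 50% inhibition of tissue-nonspecific alkaline phosphatase at 20 µM in the single-dose screen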;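 note: plate controls were DMSO wells for no effect and EDTA-quenched wells as full inhibition for full effect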
TNAP inh noacc = blocks human TNAP activity with no phosphate acceptor present; P05186; purified TNAP, CDP-star luminescence, 30 min; inhibition, % at 20 µM; actives 0.26% (n = 200,000);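 active = tissue-nonspecific alkaline phosphatase inhibition above about 50% at 20 µM in the single-dose screen, limit read from the data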;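 note: 0% = DMSO negative control and 100% = EDTA positive control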
p47phox inh = inhibitors of human p47phox binding; P14598; p47phox/p22phox peptide binding, fluorescence polarization, 2 h; inhibition, % at 24.7 µM; actives 0.53% (n = 220,000); AID 1274;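 active = inhibition above about 30%, limit read from the data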;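 note: 0% = p47phox with labelled peptide and 100% = labelled peptide alone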
Target sequence (P14598 whole entry, looked up): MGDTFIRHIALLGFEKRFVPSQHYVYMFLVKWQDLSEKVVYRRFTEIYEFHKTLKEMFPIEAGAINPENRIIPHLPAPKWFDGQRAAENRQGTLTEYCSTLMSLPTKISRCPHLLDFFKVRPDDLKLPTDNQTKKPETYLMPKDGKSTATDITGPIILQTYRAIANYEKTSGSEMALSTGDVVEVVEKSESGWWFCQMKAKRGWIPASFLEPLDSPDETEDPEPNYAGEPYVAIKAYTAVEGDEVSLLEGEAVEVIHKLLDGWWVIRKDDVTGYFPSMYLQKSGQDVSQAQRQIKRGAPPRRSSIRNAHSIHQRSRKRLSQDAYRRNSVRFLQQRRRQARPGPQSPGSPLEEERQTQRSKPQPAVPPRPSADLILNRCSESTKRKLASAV
* hit, by the source's call; i = inactive; nt = no result shown; + = active, no number. Shown are actives, neighbours in structure and some others; about 1.8% of the full set was active somewhere.

SMILES | Insulin prom up | Autophagy HCS | TNAP act hiacc | TNAP inh hi DEA | TNAP inh noacc | p47phox inh
CCN(CC)C(=O)Cn1ccc(NC(C)=O)nc1=O | 0.18 | nt | nt | nt | nt | -3.3
C#CCN1C(=O)S/C(=C/C=C/c2ccc(N(C)C)cc2)C1=O | -0.43 | + | 0.7 | 25.5 | 29.4 | 43.5*
COc1ccc2nc(NC(=O)CS(=O)(=O)Cc3ccccc3)sc2c1 | 0.27 | + | 1 | 2.8 | -3.5 | 6.9
O=C(COc1ccccc1[N+](=O)[O-])Nc1ccc(NC(=O)c2cc3ccccc3o2)cc1 | 1.32 | i | 1 | -3.8 | -5.5 | 32.0*
O=C(Nc1ccc(OC(F)F)c(Cl)c1)Nc1ccc2c(c1)OCO2 | 0.15 | i | 1.1 | -5.9 | -13.0 | 6.8
COc1ccc(C2CC(=O)N(C)c3ccccc3S2)cc1 (stereo unspecified) | 1.35 | i | 1 | -4.2 | -11.2 | 3.3
CC(=O)NC(Cc1ccccc1C)C(=O)NC1CCN(C(=O)c2ccc(C)cc2)CC1 (stereo unspecified) | -0.4 | + | 1 | 2.2 | -4.7 | 13.3
O=C(O)c1ccc2c(c1)N(Cc1ccccc1)C(=O)c1ccccc1S2 | -0.48 | nt | nt | nt | nt | -7.7
O=[N+]([O-])c1ccc(O)c(/C=N/NC2=NS(=O)(=O)c3ccccc32)c1 | 0.79 | i | 0.9 | 10.0 | 73.4* | -2.3
Cn1nc(-c2ccccc2)c2nc3ccccc3nc21 | 1.8 | + | 1 | -2.9 | -14.1 | -7.7
FC(F)(F)c1ccc2c(c1)[nH]c(=S)n2C1CC1 | nt | i | 1 | 1.0 | -25.5 | -4.2
O=C(c1cccc(S(=O)(=O)Nc2ccccc2F)c1)N1CCN(c2ccccc2F)CC1 | -0.02 | i | 1.1 | -5.5 | -8.7 | -14.7
COc1ccc(N2CCN(c3nc4ccccn4c(=O)c3C=O)CC2)cc1 | -1.76 | i | 1 | 1.7 | -11.6 | -8.7
CC(C)C1C(C#N)=C(N)Oc2n[nH]c(-c3ccc4ccccc4c3)c21 (stereo unspecified) | nt | + | 1 | -4.0 | 9.2 | -36.4
C=CC#CC[N+]1(CC#Cc2ccccc2)CCOCC1 | 0.32 | i | 1 | -3.6 | -43.9 | 60.6*
COc1cc(C)nc(N2CCCC(C(=O)Nc3cccc(Cl)c3C)C2)n1 (stereo unspecified) | 3.87* | i | 1 | -0.5 | -9.4 | -5.2
CC(NCCC(c1ccccc1)c1ccccc1)c1ccccc1 (stereo unspecified) | nt | + | 1.1 | -5.6 | -11.1 | -7.6
CN(C)C=Nc1ccc2nn(-c3ccccc3)nc2c1 | 3.14* | i | 1.1 | -5.1 | -12.0 | -9.1
Cc1ccc(/C=C2\CCC3=C2OC(N)=C(C#N)C3c2ccc(C)cc2)cc1 (stereo unspecified) | 2.12 | + | 0.9 | 5.3 | 18.4 | -142.0
CCCCCCCCSc1nnc(CSc2nc3nc(C)cc(C)n3n2)o1 | -0.64 | i | 1.1 | -6.3 | -12.2 | -8.1
CC(C)Sc1nc2ncnc(N)c2[nH]1 | -0.04 | i | 1 | -1.5 | 58.0* | -1.4
O=C1C2C3c4ccccc4C(c4ccccc43)C2C(=O)N1c1ccncc1 (stereo unspecified) | -0.06 | + | 1.1 | -5.3 | -6.6 | 0.5
CCCCC1=NN(C(=O)c2ccco2)C(O)(C(F)(F)F)C1 (stereo unspecified) | 0.91 | i | 1 | -3.0 | -5.3 | nt
Cc1cccc(NC(=S)NC2CC3CCC(C2)N3Cc2ccco2)c1C (stereo unspecified) | -0.66 | i | 1 | -2.6 | -12.9 | -1.2
COC(=O)CSc1nnc(-c2sc3ccccc3c2Cl)o1 | 0.09 | i | 1 | -4.7 | -8.9 | -1.7
COc1ccc(S(=O)(=O)Nc2cc3c(C(C)=O)c(C)oc3c3ccccc23)cc1 | nt | + | 1 | 2.1 | -12.6 | -12.8
CCOc1ccc(NC(=O)Cn2cncc2-c2ccc([N+](=O)[O-])cc2)cc1 | 0.28 | i | 1 | 4.7 | 7.1 | 44.8*
